The subject of data set [1] is Rattus norvegicus. Description: Antihypertensive activity in spontaneously hypertensive rats (SHR) measured by percentage fall in cardiac rhythm (CR) at 5 mg/kg administered intraperitoneally at 3 h. The format is functional, Heart. The following applies: route intraperitoneal. The essentials:
(§1)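 Conscious SHR (Okamoto strain), 8 weeks old, male and female, 300–350 g, systolic BP ≥190 mmHg, CR 400–650 beats/min. Given ip or po at 2.5 mL/kg in normal saline or saline with 0.2% (carboxymethyl)cellulose and 1.0% Tween 80. Tail AP and CR recorded by mechanical transduction at 1, 3, 5 and 24 h, five animals per dose. Effect expressed as % fall versus control.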

For data set [2], the system named is Rattus norvegicus. Description: Antihypertensive activity in spontaneously hypertensive rats (SHR) measured by percentage fall in cardiac rhythm (CR) at 5 mg/kg administered intraperitoneally at 1 h. The format is functional, Heart. As to conditions: route intraperitoneal. An outline of the steps: as §1
The species entered for data set [3] is Homo sapiens. Description: In vitro inhibition of platelet aggregation induced by adrenaline at 10e-5 M. Format: functional. The essentials:
(§2)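 Human venous blood anticoagulated with 3.8% sodium citrate (1:9). PRP from centrifugation at 800 rpm for 10 min at room temperature. Count adjusted with PPP to […]. Compound in saline with 10% ethylene glycol is added to PRP and incubated at 37 °C before the agonist. Agonists: ADP 2×10^-5 M, AA 0.6 mM, PGH2 2.8 μM, adrenaline 0.6 μM. Born absorbance aggregometry; n = 5.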

In data set [4] the test system is Rattus norvegicus. Description: Percent fall in systolic blood pressure, directly measured on carotid (iv on the jugular vein) of spontaneously hypertensive rats at 1 mg/kg after 180 minutes. The format is functional, Artery. An outline of the steps: (§3)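 Anesthetized (sodium pentobarbital, 70 mg/kg) male and female Okamoto SHR, 8 weeks old, 300–350 g. Given iv into the jugular vein in normal saline. Arterial pressure and cardiac rhythm are recorded directly from the carotid by polygraph at set times after dosing. Each is expressed as percent change from the pre-dose control value.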

Data set [5] concerns Cavia porcellus. Kind of data set: Effect on thromboxane synthetase activity (ex vivo) at 100 mg/kg expressed as percent increase in TXB2. The format is functional. The essentials: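 Fasted male or female guinea pigs (250–300 g, five per group) dosed orally in normal saline or saline with 0.2% (carboxymethyl)cellulose/1.0% Tween 80; controls given vehicle. Under ether, cardiac blood collected into 3.8% citrate. PRP adjusted to […] and aggregation induced by ADP (second wave) or AA, read by absorbance aggregometry. PGE2 and TXB2 measured by RIA.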

In data set [6] the test system is Rattus norvegicus. Description: Percent fall in systolic blood pressure, directly measured on carotid (iv on the jugular vein) of spontaneously hypertensive rats at 1 mg/kg after 15 minutes. Format: functional, Artery. The essentials:
as §3

The nature of data set [7]: Effect on PGI-2 release from rat aortic tissue at a final concentration of 10e -4 for an incubation time of 35 minutes. The format is functional. The essentials: (§4)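 Female Wistar rats (200–220 g) received heparin 200 IU/kg ip and were killed 10 min later. Aortic pieces of about 25 mm² were washed in ice-cold oxygenated Krebs–Henseleit buffer, then incubated in 1 mL buffer at 37 °C. Compound at 10^-4 M final was added 10 min before tissue transfer. PGI2 release was read as antiaggregatory activity of the incubate on ADP (2×10^-6 M)-induced human PRP aggregation and by 6-keto-PGF1α RIA. n = 4.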

Data set [8] in a line: Effect on PGI-2 release from rat aortic tissue at a final concentration of 10e -4 for an incubation time of 25 minutes. Format: functional. An outline of the steps:
as §4

Data set [9] is described as follows: Effect on thromboxane synthetase activity on in vitro platelet aggregation induced by AA at 10e -5 M expressed as percent increase in PGE-2. Format: functional, Homo sapiens. An outline of the steps:
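Human citrated PRP adjusted to 200 000 […], compound at 10^-5 M final in saline/10% ethylene glycol, incubated at 37 °C. Aggregation induced with arachidonic acid 0.6 mM and read by Born absorbance aggregometry. PGE2 and TXB2 in the aggregated samples measured by radioimmunoassay. n = 5.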

Data set [10] concerns Rattus norvegicus. Description: Percent fall in systolic blood pressure, directly measured on carotid (iv on the jugular vein) of spontaneously hypertensive rats at 1 mg/kg after 120 minutes. Format: functional, Artery. An outline of the steps: as §3
Data set [11] concerns Rattus norvegicus. Description: Percent increase in cardiac rhythm, directly measured on carotid (iv on the jugular vein) of spontaneously hypertensive rats at 1 mg/kg after 15 minutes. Format: functional, Heart. An outline of the steps: as §3
A short description of data set [12]: Effect on PGI-2 release from rat aortic tissue at a final concentration of 10e -4 for an incubation time of 10 minutes. Format: functional. The essentials: as §4
For data set [13], the species on record is Homo sapiens. Description: In vitro inhibition of platelet aggregation induced by AA (PRP incubated for 60 minutes at 37 degree C) at 10e-5 M. Format: functional. As to conditions: 1 h. An outline of the steps:
as §2

The test system of data set [14] is Rattus norvegicus. Kind of data set: Antihypertensive activity in spontaneously hypertensive rats (SHR) measured by percentage fall in cardiac rhythm (CR) at 25 mg/kg administered intraperitoneally at 5 h. The format is functional, Heart. As to conditions: route intraperitoneal. The essentials:
as §1

A short description of data set [15]: Acute toxicity in mice was expressed as lethal dose. The format is organism-based. The following applies: mouse, in vivo. The essentials:
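Swiss male mice, 20 ± 2 g, dosed ip at four or more dose levels. LD50 calculated 7 days after drug administration by probit analysis (Miller and Tainter).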

The subject of data set [16] is Rattus norvegicus. Kind of data set: Antihypertensive activity in spontaneously hypertensive rats (SHR) measured by percentage fall in cardiac rhythm (CR) at 25 mg/kg administered intraperitoneally at 3 h. The format is functional, Heart. As to conditions: route intraperitoneal. An outline of the steps: (§5)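 Unanesthetized Okamoto-strain SHR, male and female, 8 weeks old, 300–350 g, systolic pressure ≥190 mmHg, heart rate 400–650 beats/min; five animals per dose. Given ip at 2.5 mL/kg, dissolved or suspended in normal saline or saline with 0.2% (carboxymethyl)cellulose and 1.0% Tween 80. Tail AP and CR recorded by mechanical transduction at set times; reported as percentage fall from control.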

For data set [17], the system named is Rattus norvegicus. Description: Antihypertensive activity in spontaneously hypertensive rats (SHR) measured by percentage fall in arterial pressure (AP) at 25 mg/kg administered intraperitoneally at 5 h. The following applies: route intraperitoneal. Format: functional, Artery. An outline of the steps: as §5
The nature of data set [18]: Effect on PGI-2 release from rat aortic tissue at a final concentration of 10e -4 for an incubation time of 30 minutes. The format is functional. An outline of the steps: as §4
Data set [19] concerns Rattus norvegicus. Kind of data set: Antihypertensive activity in spontaneously hypertensive rats (SHR) measured by percentage fall in arterial pressure (AP) at 25 mg/kg administered intraperitoneally at 1 h. The format is functional, Artery. The following applies: route intraperitoneal. The essentials:
as §5

In data set [20] the test system is Rattus norvegicus. Description: Antihypertensive activity in spontaneously hypertensive rats (SHR) measured by percentage fall in arterial pressure (AP) at 25 mg/kg administered perorally at 5 h. The format is functional, Artery. The following applies: route oral. An outline of the steps:
(§6)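 Oral dosing at 2.5 mL/kg to unanesthetized male and female Okamoto-strain SHR (8 weeks old, 300–350 g, systolic pressure ≥190 mmHg, heart rate 400–650 beats/min), five per dose. Vehicle was normal saline or saline with 0.2% (carboxymethyl)cellulose and 1.0% Tween 80. AP measured on the tail by mechanical transduction at set times; expressed as percentage fall from control.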

For data set [21], the species on record is Homo sapiens. Kind of data set: In vitro inhibition of platelet aggregation induced by ADP-II (PRP incubated for 60 minutes at 37 degree C) at 10e-5 M. Format: functional. The following applies: 1 h. The essentials: as §2
Data set [22] deals with Rattus norvegicus. Description: Antihypertensive activity in spontaneously hypertensive rats (SHR) measured by percentage fall in cardiac rhythm (CR) at 1 mg/kg administered intraperitoneally at 1 h. Format: functional, Heart. As to conditions: route intraperitoneal. An outline of the steps:
as §5

The subject of data set [23] is Rattus norvegicus. Description: Antihypertensive activity in spontaneously hypertensive rats (SHR) measured by percentage fall in arterial pressure (AP) at 25 mg/kg administered perorally at 24 h. Format: functional, Artery. The following applies: route oral. The essentials: as §6
Data set [24] has as its system Rattus norvegicus. Kind of data set: Antihypertensive activity in spontaneously hypertensive rats (SHR) measured by percentage fall in cardiac rhythm (CR) at 25 mg/kg administered intraperitoneally at 24 h. Format: functional, Heart. The following applies: route intraperitoneal. An outline of the steps:
as §5

On to `COc1ccc2[nH]c3c(NN)nncc3c2c1.Cl`, for which the “Decrease in CR” value was -8% in data set [1]; -9% in [2]; 24% in data set [14]; 19% in data set [16]; 9% in [22]; 38% in [24]. In addition, the inhibition at 10 µM in data set [3], in data set [13] and in data set [21] was 100% each time. Moreover, the “Decrease in blood pressure” value in data set [4] worked out at 36%; in data set [6], 40%; in data set [10] it was 40%. In [5], this molecule yielded an inhibition in vivo at 100 mg/kg of 95%. Also, the Inhibition in [7] is recorded as 25%; in data set [8] it was 45%; in data set [12], 50%; in data set [18], 35%. Also, the figures for the Increase in data set [9] and in data set [11] were 47% and 11%, respectively. In data set [15], this molecule had a median lethal dose (LD50) of 225 mg/kg. In addition, the “Decrease in AP” value was found to be 50% in data set [17], 58% in data set [19], 34% in data set [20] and 15% in data set [23].

As a reminder, the inhibition is the relative decrease from the control value, in per cent. Lower therefore signals a weak effect. For orientation: inhibition in vivo means the relative decrease from the control value, in per cent. For orientation: Inhibition means how much of the control response was suppressed. Usually LD50 stands for the dose at which mortality reaches 50%. A low value points to greater toxicity.

These data come from ChEMBL document CHEMBL1123757, “Selective thromboxane synthetase inhibitors and antihypertensive agents. New derivatives of 4-hydrazino-5H-pyridazino[4,5-b]indole, 4-hydrazinopyridazino[4,5-a]indole, and related compounds” (J Med Chem, 1987).
